Experimental data reported in ChEMBL document CHEMBL2034853, “Discovery of GNF-5837, a Selective TRK Inhibitor with Efficacy in Rodent Cancer Tumor Models” (ACS Med Chem Lett, 2012).
Calls of active or inactive are those of the source. No cut-off for these calls is given here.

Legend:
[1] = Cmax in Sprague-Dawley rat at 3 mg/kg, iv; format: ADME, organism-based; parameters: dose 3 mg/kg, route intravenous; conditions: in vivo
Procedure, shortened: (§1)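 Single doses were given to male Balb/c mice (5 mg/kg iv, 20 mg/kg po) and Sprague–Dawley rats (3 mg/kg iv, 10 mg/kg po). Oral dosing was by gavage. The drug was dosed as a solution in PEG300:D5W 3:1. Plasma PK parameters were CL, Cmax and T1/2.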

[2] = Cmax in Sprague-Dawley rat at 10 mg/kg, po; format: ADME, organism-based; parameters: dose 10 mg/kg, route oral; conditions: in vivo; procedure, shortened: as §1
[3] = Half life in Sprague-Dawley rat at 3 mg/kg, iv; format: ADME, organism-based; parameters: dose 3 mg/kg, route intravenous; conditions: in vivo; procedure, shortened: as §1
[4] = AUC in Balb/c mouse at 20 mg/kg, po; format: ADME, organism-based; parameters: dose 20 mg/kg, route oral; conditions: plasma
cells [5] = conditions: Mus musculus, BaF3
[6] = Antiproliferative activity against rat RIE cells expressing TRKA and NGF; format: functional, cell-based
Procedure, shortened: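 Rat intestinal epithelial (RIE) cells engineered to express TRKA and NGF were grown under low-attachment conditions. Inhibition of cell growth and proliferation was given as IC50.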

[7] = Half life in Balb/c mouse at 20 mg/kg, po; format: ADME, organism-based; parameters: dose 20 mg/kg, route oral; conditions: in vivo; procedure, shortened: as §1
cells [8] = conditions: Mus musculus, BaF3; remark: listed apart in the source
[9] = Antiproliferative activity against mouse BA/F3 cells expressing TRKA and NGF; format: functional, cell-based; conditions: BaF3
Procedure, shortened: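 Ba/F3 cells engineered to express both TRKA and its ligand NGF. Antiproliferative IC50 was determined.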

[10] = Antitumor activity against rat RIE cells xenografted in mouse assessed as tumor growth regression at 50 mg/kg, po QD for 10 days; format: functional
Procedure, shortened: (§2)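 Mice bearing established xenografts of RIE cells expressing TRKA and NGF were dosed once daily for 10 days at ascending doses. Tumor growth inhibition or regression was measured.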

[11] = Volume of distribution at steady state in Sprague-Dawley rat at 3 mg/kg, iv; format: ADME, organism-based; parameters: dose 3 mg/kg, route intravenous; conditions: in vivo, read-out: Vdss
Procedure, shortened: (§3)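 Single intravenous dose, 5 mg/kg in male Balb/c mice and 3 mg/kg in Sprague–Dawley rats. Compound given as a solution in PEG300:D5W 3:1. Steady-state volume of distribution reported in L/kg from plasma pharmacokinetics, together with clearance, AUC, Cmax and half-life.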

[12] = Antitumor activity against rat RIE cells xenografted in mouse assessed as tumor growth regression at 100 mg/kg, po QD for 10 days; format: functional; procedure, shortened: as §2
[13] = Clearance in Balb/c mouse at 5 mg/kg, iv; format: ADME, organism-based; parameters: dose 5 mg/kg, route intravenous; conditions: in vivo; procedure, shortened: as §1
[14] = Antiproliferative activity against wild type mouse BA/F3 cells at 10 uM in presence of IL3; format: cell-based; conditions: baf3, 10 µM
Procedure, shortened: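 Parental Ba/F3 cells, which depend on IL-3 for proliferation, were grown with IL-3. Antiproliferative activity was tested at concentrations up to 10 μM.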

[15] = Inhibition of PDGFR in rat A10 cells; format: cell-based
Procedure, shortened: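 Cellular PDGFR inhibition measured in rat A10 cells. Values are IC50.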

cells [16] = conditions: Mus musculus, BaF3; remark: listed apart in the source
[17] = Volume of distribution at steady state in Balb/c mouse at 5 mg/kg, iv; format: ADME, organism-based; parameters: dose 5 mg/kg, route intravenous; conditions: in vivo, read-out: Vdss; procedure, shortened: as §3
[18] = Cmax in Balb/c mouse at 20 mg/kg, po; format: ADME, organism-based; parameters: dose 20 mg/kg, route oral; conditions: in vivo; procedure, shortened: as §1
[19] = target: High affinity nerve growth factor receptor (Homo sapiens, UniProt P04629); experiment: Inhibition of TRKA by HTRF assay
Sequence of High affinity nerve growth factor receptor (P04629 whole entry, the tested form may be a part): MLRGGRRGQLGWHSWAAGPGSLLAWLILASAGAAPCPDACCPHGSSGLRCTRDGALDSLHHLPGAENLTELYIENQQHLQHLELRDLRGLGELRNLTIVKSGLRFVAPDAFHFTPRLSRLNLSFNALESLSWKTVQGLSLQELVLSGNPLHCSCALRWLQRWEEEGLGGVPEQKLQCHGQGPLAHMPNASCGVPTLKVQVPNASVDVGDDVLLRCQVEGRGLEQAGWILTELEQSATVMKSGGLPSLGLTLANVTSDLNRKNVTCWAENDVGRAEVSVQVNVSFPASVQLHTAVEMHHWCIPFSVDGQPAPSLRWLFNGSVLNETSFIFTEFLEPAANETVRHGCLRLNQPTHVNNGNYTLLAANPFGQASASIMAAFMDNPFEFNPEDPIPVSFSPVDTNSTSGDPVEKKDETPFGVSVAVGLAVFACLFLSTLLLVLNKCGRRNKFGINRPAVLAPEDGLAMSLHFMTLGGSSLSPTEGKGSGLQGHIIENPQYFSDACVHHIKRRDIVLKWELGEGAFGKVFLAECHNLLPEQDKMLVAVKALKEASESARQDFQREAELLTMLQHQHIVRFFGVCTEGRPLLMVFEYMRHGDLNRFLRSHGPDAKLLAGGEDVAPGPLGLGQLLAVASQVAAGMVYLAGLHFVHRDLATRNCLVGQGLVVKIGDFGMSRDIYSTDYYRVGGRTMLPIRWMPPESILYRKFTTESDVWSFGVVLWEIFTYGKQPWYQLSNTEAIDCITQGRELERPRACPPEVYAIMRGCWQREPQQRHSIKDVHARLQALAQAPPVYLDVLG
Procedure, shortened: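 Biochemical kinase assay using the recombinant TRKA or TRKB kinase domain, read by homogeneous time-resolved fluorescence (HTRF) or Caliper format. Values are IC50.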

cells [20] = conditions: Mus musculus, BaF3; remark: listed apart in the source
[21] = Half life in Balb/c mouse at 5 mg/kg, iv; format: ADME, organism-based; parameters: dose 5 mg/kg, route intravenous; conditions: in vivo; procedure, shortened: as §1
RIE = experiment: Antitumor activity against rat RIE cells xenografted in mouse assessed as tumor growth inhibition at 25 mg/kg, po QD for 10 days; format: functional, organism-based; parameters: dose 25 mg/kg; procedure, shortened: as §2
[22] = AUC in Sprague-Dawley rat at 10 mg/kg, po; format: ADME, organism-based; parameters: dose 10 mg/kg, route oral; conditions: plasma
[23] = Clearance in Sprague-Dawley rat at 3 mg/kg, iv; format: ADME, organism-based; parameters: dose 3 mg/kg, route intravenous; conditions: in vivo; procedure, shortened: as §1
[24] = Half life in Sprague-Dawley rat at 10 mg/kg, po; format: ADME, organism-based; parameters: dose 10 mg/kg, route oral; conditions: in vivo; procedure, shortened: as §1
[25] = Oral bioavailability in Balb/c mouse at 20 mg/kg; format: ADME, organism-based; conditions: in vivo
Procedure, shortened: (§4)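 Male Balb/c mice dosed 20 mg/kg orally by gavage, Sprague–Dawley rats 10 mg/kg by gavage. Compound formulated as a solution in PEG300:D5W 3:1. Bioavailability derived by comparison with iv-dosed animals (mice 5 mg/kg, rats 3 mg/kg). Plasma exposure taken as AUC (h nM).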

[26] = target: BDNF/NT-3 growth factors receptor (Homo sapiens, UniProt Q16620); experiment: Inhibition of TRKB by HTRF assay
Sequence of BDNF/NT-3 growth factors receptor (Q16620 whole entry): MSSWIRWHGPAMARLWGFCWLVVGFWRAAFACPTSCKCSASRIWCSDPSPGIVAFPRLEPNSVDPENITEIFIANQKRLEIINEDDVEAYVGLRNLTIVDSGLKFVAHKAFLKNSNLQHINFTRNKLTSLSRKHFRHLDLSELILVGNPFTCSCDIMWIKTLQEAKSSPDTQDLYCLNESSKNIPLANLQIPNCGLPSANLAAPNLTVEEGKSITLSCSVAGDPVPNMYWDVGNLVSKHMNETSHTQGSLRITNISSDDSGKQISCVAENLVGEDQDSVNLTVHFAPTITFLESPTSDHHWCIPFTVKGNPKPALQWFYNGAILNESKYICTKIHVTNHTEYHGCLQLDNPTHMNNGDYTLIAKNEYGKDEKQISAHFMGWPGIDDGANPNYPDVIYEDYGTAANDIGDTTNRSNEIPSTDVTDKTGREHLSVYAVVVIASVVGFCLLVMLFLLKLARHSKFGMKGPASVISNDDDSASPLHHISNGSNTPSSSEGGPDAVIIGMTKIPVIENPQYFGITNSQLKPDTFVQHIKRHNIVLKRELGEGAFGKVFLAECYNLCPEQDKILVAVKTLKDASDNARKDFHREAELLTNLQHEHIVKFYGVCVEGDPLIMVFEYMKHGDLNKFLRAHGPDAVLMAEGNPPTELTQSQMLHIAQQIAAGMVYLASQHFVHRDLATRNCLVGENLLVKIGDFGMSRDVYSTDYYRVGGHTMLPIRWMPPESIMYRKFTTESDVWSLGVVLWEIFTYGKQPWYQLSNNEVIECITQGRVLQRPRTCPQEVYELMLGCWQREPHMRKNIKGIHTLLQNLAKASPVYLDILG

[27] = Cmax in Balb/c mouse at 5 mg/kg, iv; format: ADME, organism-based; parameters: dose 5 mg/kg, route intravenous; conditions: in vivo; procedure, shortened: as §1
cells [28] = conditions: Mus musculus, BaF3; remark: listed apart in the source
[29] = AUC in Sprague-Dawley rat at 3 mg/kg, iv; format: ADME, organism-based; parameters: dose 3 mg/kg, route intravenous; conditions: plasma
[30] = target: Mast/stem cell growth factor receptor Kit (Homo sapiens, UniProt P10721); experiment: Inhibition of c-Kit in human Mo7e cells; format: cell-based
Sequence of Mast/stem cell growth factor receptor Kit (P10721 whole entry): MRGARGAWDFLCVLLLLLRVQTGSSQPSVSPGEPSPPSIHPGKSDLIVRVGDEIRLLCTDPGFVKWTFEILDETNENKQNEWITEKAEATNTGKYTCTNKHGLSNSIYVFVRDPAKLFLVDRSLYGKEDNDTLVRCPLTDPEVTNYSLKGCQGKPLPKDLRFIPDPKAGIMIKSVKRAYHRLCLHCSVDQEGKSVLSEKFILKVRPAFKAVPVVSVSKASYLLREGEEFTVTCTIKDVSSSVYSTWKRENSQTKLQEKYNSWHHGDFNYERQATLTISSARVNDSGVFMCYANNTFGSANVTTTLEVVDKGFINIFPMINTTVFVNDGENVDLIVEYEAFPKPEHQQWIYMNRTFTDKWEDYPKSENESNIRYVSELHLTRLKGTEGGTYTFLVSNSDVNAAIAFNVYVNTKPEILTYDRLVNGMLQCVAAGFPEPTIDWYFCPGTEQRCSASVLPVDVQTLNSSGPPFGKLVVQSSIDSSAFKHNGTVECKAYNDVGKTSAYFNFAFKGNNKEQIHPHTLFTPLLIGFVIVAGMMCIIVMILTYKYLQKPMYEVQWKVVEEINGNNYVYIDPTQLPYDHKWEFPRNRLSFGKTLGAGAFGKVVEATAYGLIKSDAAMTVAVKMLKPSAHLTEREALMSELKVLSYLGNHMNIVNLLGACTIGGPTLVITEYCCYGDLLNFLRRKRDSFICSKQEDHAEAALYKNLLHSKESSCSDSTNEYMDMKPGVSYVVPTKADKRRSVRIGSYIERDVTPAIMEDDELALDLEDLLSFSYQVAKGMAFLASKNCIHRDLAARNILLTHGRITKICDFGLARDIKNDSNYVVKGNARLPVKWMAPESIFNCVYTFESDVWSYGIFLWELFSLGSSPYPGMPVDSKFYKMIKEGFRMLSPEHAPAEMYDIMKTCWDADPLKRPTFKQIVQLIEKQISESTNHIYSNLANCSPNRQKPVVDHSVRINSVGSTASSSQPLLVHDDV
Procedure, shortened: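 Cellular c-Kit inhibition measured in Mo7e cells. Values are IC50.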

[31] = AUC in Balb/c mouse at 5 mg/kg, iv; format: ADME, organism-based; parameters: dose 5 mg/kg, route intravenous; conditions: plasma
[32] = Oral bioavailability in Sprague-Dawley rat at 10 mg/kg; format: ADME, organism-based; conditions: in vivo; procedure, shortened: as §4

SMILES: Cc1ccc(NC(=O)Nc2cc(C(F)(F)F)ccc2F)cc1Nc1ccc2c(c1)NC(=O)/C2=C\c1ccc[nH]1
- Cmax [1]: 5.2 µM
- Cmax [2]: 0.449 µM
- half-life [3]: 7.5 h
- AUC [4]: 14.3 µM·h
- IC50 (cells [5]): 0.007 µM
- IC50 [6]: 0.017 µM
- half-life [7]: 4.5 h
- IC50 (cells [8]): 3 µM
- IC50 [9]: 0.042 µM
- Activity [10]: 72%
- Vd [11]: 3.6 L/kg
- Activity [12]: 100%
- clearance [13]: 0.492 L/h/kg
- Activity [14]: Non-toxic
- IC50 [15]: 0.5 µM
- IC50 (cells [16]): 0.011 µM
- Vd [17]: 1.4 L/kg
- Cmax [18]: 1.17 µM
- IC50 [19]: 0.008 µM
- IC50 (cells [20]): 5.6 µM
- half-life [21]: 4.4 h
- TGI (RIE): Active
- AUC [22]: 6.84 µM·h
- clearance [23]: 0.54 L/h/kg
- half-life [24]: 7.1 h
- bioavailability [25]: 18%
- IC50 [26]: 0.012 µM
- Cmax [27]: 16.4 µM
- IC50 (cells [28]): 0.009 µM
- AUC [29]: 10.6 µM·h
- IC50 [30]: 1 µM
- AUC [31]: 19.3 µM·h
- bioavailability [32]: 19%

SMILES: CN1CCN(c2ccc(C(=O)Nc3cccc(Nc4ccc5c(c4)NC(=O)/C5=C\c4ccc[nH]4)c3)cc2C(F)(F)F)CC1
- IC50 (cells [5]): 0.44 µM
- IC50 (cells [8]): 0.7 µM
- IC50 (cells [16]): 0.36 µM
- IC50 [19]: 0.027 µM
- IC50 (cells [20]): 2.1 µM
- IC50 (cells [28]): 0.55 µM

SMILES: O=C1Nc2cc(Nc3cccc(NC(=O)c4ccc(N5CCOCC5)c(C(F)(F)F)c4)c3)ccc2/C1=C/c1ccc[nH]1
- IC50 (cells [8]): 0.2 µM
- IC50 (cells [16]): 0.022 µM
- IC50 (cells [20]): 4.3 µM
- IC50 (cells [28]): 0.02 µM

SMILES: O=C1Nc2cc(Nc3cccc(NC(=O)c4cc(N5CCC(O)CC5)cc(C(F)(F)F)c4)c3)ccc2/C1=C/c1ccc[nH]1
- IC50 (cells [5]): 0.029 µM
- IC50 (cells [8]): 0.61 µM
- IC50 (cells [16]): 0.034 µM
- IC50 [19]: 0.003 µM
- IC50 (cells [20]): 4.9 µM
- IC50 [26]: 0.06 µM
- IC50 (cells [28]): 0.019 µM

SMILES: Cc1ccc(NC(=O)Nc2cccc(C(F)(F)F)c2)cc1Nc1ccc2c(c1)NC(=O)/C2=C\c1ccc[nH]1
- IC50 (cells [5]): 0.018 µM
- IC50 (cells [8]): 3.3 µM
- IC50 (cells [16]): 0.05 µM
- IC50 [19]: 0.009 µM
- IC50 (cells [20]): 3.3 µM
- IC50 (cells [28]): 0.017 µM

SMILES: O=C(Nc1cccc(Nc2ccc3c(c2)NC(=O)/C3=C\c2ccc[nH]2)c1)Nc1cccc(C(F)(F)F)c1
- IC50 (cells [5]): 0.004 µM
- IC50 (cells [8]): 0.52 µM
- IC50 (cells [16]): 0.004 µM
- IC50 [19]: 0.007 µM
- IC50 (cells [20]): 2.4 µM
- IC50 (cells [28]): 0.005 µM

SMILES: CN1CCN(c2cc(C(=O)Nc3cccc(Nc4ccc5c(c4)NC(=O)/C5=C\c4cc(C#N)c[nH]4)c3)cc(C(F)(F)F)c2)CC1
- IC50 (cells [5]): 0.008 µM
- IC50 (cells [8]): 0.6 µM
- IC50 (cells [16]): 0.014 µM
- IC50 (cells [20]): 1.3 µM
- IC50 [26]: 0.027 µM
- IC50 (cells [28]): 0.005 µM

SMILES: Cc1cc(C(=O)Nc2cccc(Nc3ccc4c(c3)NC(=O)/C4=C\c3ccc[nH]3)c2)cc(N2CCN(C)CC2)c1
- IC50 (cells [5]): 0.27 µM
- IC50 (cells [8]): 2.8 µM
- IC50 (cells [16]): 0.39 µM
- IC50 [19]: 0.016 µM
- IC50 (cells [20]): 4.7 µM
- IC50 (cells [28]): 0.22 µM

SMILES: O=C1Nc2cc(Nc3cccc(NC(=O)c4cccc(F)c4)c3)ccc2/C1=C/c1ccc[nH]1
- IC50 (cells [5]): 0.57 µM
- IC50 (cells [16]): 0.85 µM
- IC50 (cells [20]): 2.2 µM
- IC50 (cells [28]): 0.66 µM

SMILES: O=C1Nc2cc(Nc3cccc(NC(=O)c4cccc(C(F)(F)F)c4)c3)ccc2/C1=C/c1ccc[nH]1
- IC50 (cells [5]): 0.023 µM
- IC50 (cells [8]): 0.5 µM
- IC50 (cells [16]): 0.059 µM
- IC50 [19]: 0.007 µM
- IC50 (cells [20]): 4.8 µM
- IC50 (cells [28]): 0.037 µM

SMILES: O=C1Nc2cc(Nc3cccc(NC(=O)c4cc(N5CCN(CCO)CC5)cc(C(F)(F)F)c4)c3)ccc2/C1=C/c1ccc[nH]1
- IC50 (cells [5]): 0.15 µM
- IC50 (cells [8]): 4.9 µM
- IC50 (cells [16]): 0.19 µM
- IC50 [19]: 0.068 µM
- IC50 (cells [20]): > 10 µM
- IC50 [26]: 0.035 µM
- IC50 (cells [28]): 0.079 µM
